In all, about 360,000 compounds went through this assay and about 200 (0.056%) were called active.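 Rule for the calls: active = mean normalized replicate activation at least 10% and every replicate at or above 10%; inconclusive = only one of the two criteria met; inactive = mean below 10% and not all replicates reach 10%.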 The sample as a whole holds a higher share of actives than the screen did.

The nature of this assay: activators of inactive X chromosome reactivation, primary screen, imaging, XiGFP fibroblasts, GFP high-content imaging, set 2 (AID 743238).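 Note: 0% = median of on-plate neutral control wells and 100% = ellipticine 6 µM median.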 Conditions: XiGFP mouse fibroblasts, % GFP-positive cells imaging, 3 d; at 7.58 µM; active compounds read high; cells co-treated with 5-aza-dC sensitizer; scaled so ellipticine positive control = 100%. The procedure, abridged: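 material = 68-5-11 XiGFP fibroblast line | medium = DMEM plus 5-aza-dC sensitizer | schedule = 3 days compound exposure | benchmarks = positive control ellipticine, 6 µM final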
Turning to `C[C@H](CO)N1C[C@H](C)[C@@H](CN(C)Cc2cccnc2)Oc2ncc(/C=C/c3ccccc3)cc2C1=O`, the activation is -0.672% (inactive).

As for `Cc1ccc(S(=O)(=O)Nc2ccc3c(c2)C(=O)N([C@@H](C)CO)C[C@H](C)[C@@H](CN(C)CC2CC2)O3)cc1`, the activation is -0.069% (inactive).

As to `C[C@H]1CN([C@@H](C)CO)C(=O)c2cc(-c3ccccc3)cnc2O[C@H]1CN(C)C(=O)C1CCOCC1`, the activation is -0.251% (inactive).

Regarding `C[C@H](O)C#Cc1ccc2c(c1)O[C@@H](CN(C)Cc1cccnc1)[C@H](C)CN([C@H](C)CO)S2(=O)=O`, the activation was 0.253% (inactive).

Take `COc1cccc(S(=O)(=O)N[C@H]2C=C[C@@H](CC(=O)NCc3ccccc3)O[C@@H]2CO)c1`: the activation was -0.504% (inactive).

As to `Cc1cccc(N2CCN(C(C)C(=O)N3CCc4ccccc43)CC2)c1C` (stereo not drawn), the activation is 0.0055% (inactive).

Regarding `Cc1ccc(S(=O)(=O)N(C)CC(=O)NCCc2c[nH]c3ccccc23)cc1`, the activation is 0.082% (inactive).

Regarding `O=C(C[C@@H]1CC[C@@H](NC(=O)C2CCOCC2)[C@H](CO)O1)NCC1CC1`, the activation is -0.115% (inactive).

As to `CCS(=O)(=O)N1[C@H](CO)[C@@H](c2ccccc2)C12CN(C(=O)c1ccccc1F)C2`, the activation was 0.139% (inactive).

In the case of `C[C@H](CO)N1C[C@H](C)[C@H](CN(C)Cc2ccncc2)Oc2ccc(NS(=O)(=O)c3cn(C)cn3)cc2C1=O`, the activation was -0.119% (inactive).

In the case of `COc1ccc(N2C(=O)C3CCCN3C2c2cccs2)cc1` (stereo not drawn), the activation is -0.124% (inactive).

Take `COc1ccc2c(c1)c(C(=O)N/N=C/c1cccs1)c(C)n2C`: the activation was 0.148% (inactive).

On to `Cc1ccc(-c2ccc([C@H]3[C@H]4CN(S(=O)(=O)c5cccc(F)c5)CC(=O)N4[C@H]3CO)cc2)cc1`, for which the activation was 0.287% (inactive).

Take `CN1CCN(C(=O)C[C@@H]2CC[C@@H]3[C@H](COC[C@H](O)CN3CC3CCOCC3)O2)CC1`: the activation is 0.0745% (inactive).

Consider `COc1ccccc1-c1ccc([C@H]2[C@@H](CO)N(CC3CC3)C23CN(S(C)(=O)=O)C3)cc1`, for which the activation was 0.04% (inactive).

In the case of `O=C(C[C@@H]1C[C@H]2c3cc(NC(=O)Nc4ccccc4F)ccc3O[C@H]2[C@@H](CO)O1)NC1CCCCC1`, the activation is -0.047% (inactive).

As to `N#C/C(=C/c1ccc(N2CCCCC2)o1)C(=O)NCCc1c[nH]c2ccccc12`, the activation is 119% (active).

Turning to `CCS(=O)(=O)N1CC(=O)N2[C@H](C1)[C@@H](c1ccc(C#Cc3ccc(F)cc3)cc1)[C@@H]2CO`, the activation was 0.458% (inactive).

For `C[C@H](CO)N1C[C@H](C)[C@@H](CN(C)S(=O)(=O)c2cccs2)Oc2ccc(NC(=O)Nc3ccc(C(F)(F)F)cc3)cc2CC1=O`, the activation is -0.017% (inactive).

Regarding `COC(=O)C[C@H]1CC[C@@H](NC(=O)c2ccccc2)[C@@H](CO)O1`, the activation is -0.033% (inactive).

For `O=C(c1ccncc1)N1CC(=O)N2[C@H](C1)[C@@H](c1ccc(C#CCC3CCCC3)cc1)[C@@H]2CO`, the activation was 0.192% (inactive).

With `CC(=O)N1[C@@H]2c3ccc(-c4ccccc4)c(=O)n3C[C@@H]2[C@@H](CO)[C@@H]1C(=O)NCc1ccccc1F`, the activation was 0.21% (inactive).

As to `C/C=C/c1ccc([C@H]2[C@@H](CO)N(C(=O)CC)[C@H]2CN(C)C(=O)C2CC2)cc1`, the activation was 0.008% (inactive).

Take `CCCC#Cc1ccc([C@H]2[C@H]3CN(C(=O)c4cccnc4)CC(=O)N3[C@H]2CO)cc1`: the activation was -0.0225% (inactive).

For `CCC(=C/c1sc2ccc3ccccc3c2[n+]1C)/C=C1\Sc2ccc3ccccc3c2N1C`, the activation is 68% (active).

`C[C@@H]1CN([C@H](C)CO)C(=O)c2cccc(NS(C)(=O)=O)c2O[C@@H]1CN(C)S(=O)(=O)c1cccs1`: the activation is -1.35% (inactive).

As for `CO[C@@H]1CN(C)C(=O)c2ccc(NC(=O)C3CC3)cc2OC[C@H](C)N(C(=O)c2ccccc2)C[C@@H]1C`, the activation is 0.643% (inactive).

For `O=C(Nc1ccc(F)cc1)N1CC(=O)N2[C@H](CO)[C@H](c3ccc(C#Cc4ccccc4)cc3)[C@H]2C1`, the activation is 0.018% (inactive).

Values taken from PubChem BioAssay AID743238 (Broad Institute, 2013).
